Results as given in PMC9749463 (European Journal of Pharmacology, 2021).
Read-outs that look alike come from different tables or passages of the source.

Columns and labels:
[1] = system: human recombinant KV7.1; details: 30 μM, manual patch-clamp; ref Crumb et al., 2016; cited from earlier work
[2] = target: T1, Kir2.1 (Homo sapiens, UniProt P63252); details: read-out: IC50 Kir2.1; manual patch-clamp; ref Crumb et al., 2016; cited from earlier work
T1 sequence (P63252 1-427): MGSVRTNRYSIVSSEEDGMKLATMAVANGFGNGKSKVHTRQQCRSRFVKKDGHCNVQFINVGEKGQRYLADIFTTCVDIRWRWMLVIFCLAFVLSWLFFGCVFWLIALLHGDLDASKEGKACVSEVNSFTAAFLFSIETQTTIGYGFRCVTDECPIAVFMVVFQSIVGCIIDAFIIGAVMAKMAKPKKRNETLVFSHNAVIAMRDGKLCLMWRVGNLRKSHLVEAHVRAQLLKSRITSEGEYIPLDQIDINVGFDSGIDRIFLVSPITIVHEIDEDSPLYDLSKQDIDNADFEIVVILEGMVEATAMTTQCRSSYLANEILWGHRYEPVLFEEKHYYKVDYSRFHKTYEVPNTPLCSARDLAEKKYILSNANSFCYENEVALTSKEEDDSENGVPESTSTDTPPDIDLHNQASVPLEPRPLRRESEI

[3] = system: human recombinant NaV1.5; details: 30 μM, manual patch-clamp; ref Crumb et al., 2016; cited from earlier work
[4] = system: Kir2.1; details: read-out: IC50 Kir2.1 outward component; ref Rodriguez-Menchaca et al., 2008; cited from earlier work
[5] = system: human recombinant CaV1.2; details: 30 μM, manual patch-clamp; ref Crumb et al., 2016; cited from earlier work
[6] = system: human recombinant KV4.3; details: 30 μM, manual patch-clamp; ref Crumb et al., 2016; cited from earlier work
[7] = target: CaV1.2/β2/α2δ1 (Homo sapiens, UniProt Q13936); assay: automated patch-clamp; type: cell-based; details: CdCl2 0.2 mM, end of recording
[8] = system: human adult cardiomyocytes; details: potassium in buffer decreased from 4 mM to 2.5 mM; ref Jordaan et al., 2021; cited from earlier work
[9] = ref Carlsson et al., 2020; cited from earlier work
[10] = HCQ monotherapy, meta-analysis of 28 clinical studies; ref Oscanoa et al., 2020; cited from earlier work
[11] = system: Kir2.1; details: read-out: IC50 Kir2.1; QPatch II platform; ref Okada et al., 2021; cited from earlier work
[12] = system: hERG; details: read-out: IC50 hERG; QPatch II platform; ref Okada et al., 2021; cited from earlier work
[13] = target: NaV1.5 (Homo sapiens, UniProt Q14524); assay: automated patch-clamp; type: cell-based; details: for decrease of NaV1.5 current: up to the highest tested concentration of 90 μM, attributable to current rundown
[14] = system: Plasmodium falciparum; details: isolates grown in human erythrocytes; ref Warhurst et al., 2003; cited from earlier work
[15] = target: T1, Kir2.1; assay: automated patch-clamp; type: cell-based; details: levorotatory enantiomer the most potent
[16] = ref Wainer et al., 1994; cited from earlier work
[17] = in vitro; ref McLachlan et al., 1993; cited from earlier work
[18] = system: human immune-deficiency virus serotype 1; details: human T-cell lines and macrophage hybridoma; ref Chiang et al., 1996; cited from earlier work
[19] = system: rabbit Purkinje fibers; assay: current clamp action potential recording on excised rabbit Purkinje fibers; details: for effect on membrane and AP parameters: 0.3 μM, any beating rate
In short: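 Purkinje fibers came from male New Zealand rabbits (1.7–2.1 kg). They were superfused at 10 mL/min and 36 ± 1 °C with bicarbonate buffer at pH 7.4. APs were recorded with 3 M KCl microelectrodes under pacing at 3, 1 and 0.25 Hz. Test compound (0.3, 3, 10, 30 μM) was applied for 30 min each, ascending, followed by 30 min washout; n = 6. Analysis used ANOVA with Dunnett versus baseline.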

[20] = target: hERG (Homo sapiens, UniProt Q12809); assay: automated patch-clamp; type: cell-based; details: ratio of IC50 values
[21] = target: KV7.1/minK (Homo sapiens, UniProt P51787); assay: automated patch-clamp; type: cell-based
[22] = target: T2, KV4.3/KChIP2.2 (Homo sapiens, UniProt Q9UK17); assay: automated patch-clamp; type: cell-based
T2 sequence (Q9UK17 1-655): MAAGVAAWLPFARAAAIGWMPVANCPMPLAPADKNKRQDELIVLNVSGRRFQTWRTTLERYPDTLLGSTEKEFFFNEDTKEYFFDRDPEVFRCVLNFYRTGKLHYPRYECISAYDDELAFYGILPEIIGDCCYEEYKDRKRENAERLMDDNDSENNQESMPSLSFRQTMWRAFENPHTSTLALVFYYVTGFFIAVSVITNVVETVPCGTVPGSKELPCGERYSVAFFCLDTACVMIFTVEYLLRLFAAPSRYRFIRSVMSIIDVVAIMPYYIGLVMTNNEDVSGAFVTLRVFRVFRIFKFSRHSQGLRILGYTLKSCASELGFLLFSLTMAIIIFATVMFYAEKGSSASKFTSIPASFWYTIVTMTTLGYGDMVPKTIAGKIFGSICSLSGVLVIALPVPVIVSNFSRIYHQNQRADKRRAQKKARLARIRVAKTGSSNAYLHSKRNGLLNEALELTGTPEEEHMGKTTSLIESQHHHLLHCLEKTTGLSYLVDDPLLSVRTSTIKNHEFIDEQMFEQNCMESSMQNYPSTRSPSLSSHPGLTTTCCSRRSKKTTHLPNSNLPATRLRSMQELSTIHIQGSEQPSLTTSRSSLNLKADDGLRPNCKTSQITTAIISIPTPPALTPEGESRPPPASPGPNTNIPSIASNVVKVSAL
T2 sequence (Q9NS61 1-252 isoform Q9NS61-2 partner): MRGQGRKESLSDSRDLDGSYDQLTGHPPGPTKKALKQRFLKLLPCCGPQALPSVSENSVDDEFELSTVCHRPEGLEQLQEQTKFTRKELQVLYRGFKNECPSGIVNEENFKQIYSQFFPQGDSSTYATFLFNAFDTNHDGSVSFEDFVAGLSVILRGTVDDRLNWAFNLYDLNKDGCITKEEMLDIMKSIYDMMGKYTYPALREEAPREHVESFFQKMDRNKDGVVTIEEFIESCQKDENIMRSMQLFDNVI
In short: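 CHO cells constitutively expressing human KV4.3/KChIP2.2 were whole-cell recorded at room temperature. Cells were held at −80 mV and stepped to +20 mV with 500 ms pulses. Test compound was applied at six cumulative ascending concentrations up to 90 μM in 0.3% or 1% DMSO with 1% Pluronic F-68. Leak was removed with 30 μM SKF-96365. Integral charge was normalized to pre-drug, and IC50 was fitted sigmoidally (0–100% constrained) with 95% CI.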

Sequence of NaV1.5 (Q14524 whole entry): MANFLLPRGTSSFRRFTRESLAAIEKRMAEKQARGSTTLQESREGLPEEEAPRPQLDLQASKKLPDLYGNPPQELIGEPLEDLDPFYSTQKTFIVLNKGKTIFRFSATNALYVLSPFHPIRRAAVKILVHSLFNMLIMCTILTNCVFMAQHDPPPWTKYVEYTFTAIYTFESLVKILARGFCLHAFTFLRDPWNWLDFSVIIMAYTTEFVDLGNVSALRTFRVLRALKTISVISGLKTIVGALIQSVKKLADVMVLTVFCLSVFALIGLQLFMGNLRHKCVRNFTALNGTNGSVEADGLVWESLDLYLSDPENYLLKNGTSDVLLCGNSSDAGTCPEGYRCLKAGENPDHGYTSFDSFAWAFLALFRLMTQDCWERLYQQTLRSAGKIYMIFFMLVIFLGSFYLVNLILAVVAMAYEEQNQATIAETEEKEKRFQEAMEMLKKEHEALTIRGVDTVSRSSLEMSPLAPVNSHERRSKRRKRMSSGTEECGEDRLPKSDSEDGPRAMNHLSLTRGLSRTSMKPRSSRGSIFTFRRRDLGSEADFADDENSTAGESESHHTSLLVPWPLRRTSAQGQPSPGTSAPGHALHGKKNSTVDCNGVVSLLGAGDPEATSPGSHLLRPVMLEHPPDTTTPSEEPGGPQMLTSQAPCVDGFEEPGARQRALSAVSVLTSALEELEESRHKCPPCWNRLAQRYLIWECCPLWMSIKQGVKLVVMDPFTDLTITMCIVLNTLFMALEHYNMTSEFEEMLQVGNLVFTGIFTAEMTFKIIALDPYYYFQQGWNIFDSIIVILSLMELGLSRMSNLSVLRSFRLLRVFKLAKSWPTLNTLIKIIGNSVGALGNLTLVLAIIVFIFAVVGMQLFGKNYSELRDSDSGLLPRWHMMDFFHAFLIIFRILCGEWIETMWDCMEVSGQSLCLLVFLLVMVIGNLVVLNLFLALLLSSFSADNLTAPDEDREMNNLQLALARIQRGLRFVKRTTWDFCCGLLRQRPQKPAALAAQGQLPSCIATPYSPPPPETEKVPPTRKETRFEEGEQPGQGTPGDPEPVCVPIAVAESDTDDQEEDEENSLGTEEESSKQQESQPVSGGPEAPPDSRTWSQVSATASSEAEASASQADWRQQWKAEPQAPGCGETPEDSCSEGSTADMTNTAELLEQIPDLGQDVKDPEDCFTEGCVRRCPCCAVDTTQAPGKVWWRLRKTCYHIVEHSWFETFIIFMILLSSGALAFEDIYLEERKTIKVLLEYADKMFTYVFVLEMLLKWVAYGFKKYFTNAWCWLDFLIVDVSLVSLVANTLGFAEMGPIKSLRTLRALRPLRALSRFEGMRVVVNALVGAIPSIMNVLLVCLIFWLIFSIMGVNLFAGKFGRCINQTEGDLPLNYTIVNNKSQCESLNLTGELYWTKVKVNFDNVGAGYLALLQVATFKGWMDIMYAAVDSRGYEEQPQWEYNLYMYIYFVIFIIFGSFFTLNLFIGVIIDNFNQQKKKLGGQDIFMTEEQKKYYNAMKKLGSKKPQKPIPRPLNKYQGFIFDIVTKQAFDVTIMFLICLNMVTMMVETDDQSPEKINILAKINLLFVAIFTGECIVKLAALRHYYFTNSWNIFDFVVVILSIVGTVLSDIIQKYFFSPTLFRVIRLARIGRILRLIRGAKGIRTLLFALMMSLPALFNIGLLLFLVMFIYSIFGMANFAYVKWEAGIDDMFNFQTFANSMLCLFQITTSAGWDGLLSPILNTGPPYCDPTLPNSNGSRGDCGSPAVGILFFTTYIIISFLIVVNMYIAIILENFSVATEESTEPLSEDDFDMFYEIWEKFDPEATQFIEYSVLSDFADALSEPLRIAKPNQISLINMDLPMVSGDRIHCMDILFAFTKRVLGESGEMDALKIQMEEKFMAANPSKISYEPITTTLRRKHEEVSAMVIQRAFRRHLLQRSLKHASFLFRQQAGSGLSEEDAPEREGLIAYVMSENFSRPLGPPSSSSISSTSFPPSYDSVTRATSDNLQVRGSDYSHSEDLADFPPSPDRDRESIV
Sequence of KV7.1/minK (P51787 whole entry): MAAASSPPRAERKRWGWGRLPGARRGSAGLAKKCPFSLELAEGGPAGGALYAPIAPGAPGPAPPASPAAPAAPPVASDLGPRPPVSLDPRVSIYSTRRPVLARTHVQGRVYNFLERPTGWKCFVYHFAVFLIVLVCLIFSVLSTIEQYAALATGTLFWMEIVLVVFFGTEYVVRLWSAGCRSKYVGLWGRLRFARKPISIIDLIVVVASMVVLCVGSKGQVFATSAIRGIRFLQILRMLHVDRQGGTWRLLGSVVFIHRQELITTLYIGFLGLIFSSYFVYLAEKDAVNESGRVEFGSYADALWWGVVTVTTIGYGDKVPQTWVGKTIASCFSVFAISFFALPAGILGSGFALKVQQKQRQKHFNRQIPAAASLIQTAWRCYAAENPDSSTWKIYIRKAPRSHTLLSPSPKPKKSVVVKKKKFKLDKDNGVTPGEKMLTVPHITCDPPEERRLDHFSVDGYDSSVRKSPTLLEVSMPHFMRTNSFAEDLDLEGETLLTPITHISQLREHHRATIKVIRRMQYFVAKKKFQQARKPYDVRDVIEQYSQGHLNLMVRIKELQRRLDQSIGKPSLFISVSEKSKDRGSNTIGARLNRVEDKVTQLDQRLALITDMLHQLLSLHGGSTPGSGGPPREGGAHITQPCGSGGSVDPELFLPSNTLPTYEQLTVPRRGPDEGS
Sequence of hERG (Homo sapiens, UniProt Q12809) (Q12809 whole entry): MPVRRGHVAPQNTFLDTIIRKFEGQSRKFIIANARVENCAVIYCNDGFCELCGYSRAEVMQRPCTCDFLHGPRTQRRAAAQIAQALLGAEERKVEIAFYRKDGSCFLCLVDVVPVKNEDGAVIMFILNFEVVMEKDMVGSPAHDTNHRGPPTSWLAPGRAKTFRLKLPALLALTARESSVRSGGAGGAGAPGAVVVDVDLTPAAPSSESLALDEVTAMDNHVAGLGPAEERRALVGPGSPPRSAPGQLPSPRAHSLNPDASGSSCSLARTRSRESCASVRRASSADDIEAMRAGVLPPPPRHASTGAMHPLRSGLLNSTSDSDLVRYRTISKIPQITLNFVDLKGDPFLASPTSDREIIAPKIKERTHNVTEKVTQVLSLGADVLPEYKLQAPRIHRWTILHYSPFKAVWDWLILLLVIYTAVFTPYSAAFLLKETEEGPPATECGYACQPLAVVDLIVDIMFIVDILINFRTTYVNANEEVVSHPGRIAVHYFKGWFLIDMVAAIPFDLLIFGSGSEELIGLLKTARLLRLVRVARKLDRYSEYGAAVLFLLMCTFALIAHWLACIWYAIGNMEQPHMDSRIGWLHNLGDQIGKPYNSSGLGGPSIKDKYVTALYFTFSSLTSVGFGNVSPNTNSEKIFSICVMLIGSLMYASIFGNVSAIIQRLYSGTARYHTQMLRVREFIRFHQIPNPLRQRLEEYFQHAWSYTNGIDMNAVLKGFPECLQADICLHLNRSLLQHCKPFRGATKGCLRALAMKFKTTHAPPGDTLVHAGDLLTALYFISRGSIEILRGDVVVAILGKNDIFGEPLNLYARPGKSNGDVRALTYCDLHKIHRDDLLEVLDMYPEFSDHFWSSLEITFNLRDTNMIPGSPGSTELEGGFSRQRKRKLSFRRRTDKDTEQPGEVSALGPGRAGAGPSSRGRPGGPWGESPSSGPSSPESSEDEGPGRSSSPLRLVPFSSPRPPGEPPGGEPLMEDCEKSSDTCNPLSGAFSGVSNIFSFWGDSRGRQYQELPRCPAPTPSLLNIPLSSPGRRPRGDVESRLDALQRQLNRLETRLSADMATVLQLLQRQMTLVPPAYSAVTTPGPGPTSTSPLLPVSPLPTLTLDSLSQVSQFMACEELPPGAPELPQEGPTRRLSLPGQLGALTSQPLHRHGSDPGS

CCN(CC)CCCC(C)Nc1ccnc2cc(Cl)ccc12 (stereo not drawn) [CQ, chloroquine]
inhibition of KV7.1 [1]: less than 20% | IC50 [2]: 11 µM | inhibition of NaV1.5 [3]: less than 20% | IC50 [4]: 9 µM | inhibition of CaV1.2 [5]: less than 20% | inhibition of KV4.3 [6]: less than 20%

[Cl][Cd][Cl] [CdCl2]
effect on CaV1.2 currents [7]: inhibited all the currents

CCN(CCO)CCCC(C)Nc1ccnc2cc(Cl)ccc12 (stereo not drawn) [HCQ, Hydroxychloroquine]
proarrhythmic risk at reduced potassium [8]: proarrhythmic risk rose significantly | plasma concentrations relative to blood [9]: two-fold lower | occurrence of QT-prolongations [10]: below 2% | IC50 [11]: 30 µM | IC50 [12]: 17 µM

CCN(CCO)CCCC(C)Nc1ccnc2cc(Cl)ccc12 (stereo not drawn) [R(-)HCQ]
decrease of NaV1.5 current [13]: below 10% | inhibition of Plasmodium falciparum proliferation, comparison of enantiomers [14]: identical IC50 values | block-potency ratio of the enantiomers against Kir2.1 [15]: two-fold | accumulation in ocular tissue [16]: preferential accumulation | free fraction (plasma protein binding) [17]: 63% | inhibition of HIV-1 replication, comparison of enantiomers [18]: equipotent | effect on membrane and AP parameters [19]: neither R(-)HCQ nor S(+)HCQ had a significant effect | autogenic activity ([19]; 10 μM and 30 μM): inducing autogenic activity | decrease of median resting membrane potential ([19]; 30 μM, 60 bpm (1 Hz)): 20% | increase of AP duration at near complete repolarization (APD90) ([19]; 30 μM, 180 bpm, n = 2 readings): 25% | early after depolarizations (EADs) ([19]; any concentration and pacing rate): no torsadogenic early after depolarizations (EADs) events were observed | greater potency of R(-)HCQ over S(+)HCQ on hERG [20]: 3.7 fold

CCN(CCO)CCC[C@H](C)Nc1ccnc2cc(Cl)ccc12 [S(+)HCQ]
decrease of NaV1.5 current [13]: below 10% | inhibition of Plasmodium falciparum proliferation, comparison of enantiomers [14]: identical IC50 values | free fraction (plasma protein binding) [17]: 36% | inhibition of HIV-1 replication, comparison of enantiomers [18]: equipotent | effect on membrane and AP parameters [19]: neither R(-)HCQ nor S(+)HCQ had a significant effect | abnormal AP exhibiting EADs ([19]; 10 μM, 15 bpm): one of the six fibers | increase of median APD90 ([19]; 10 μM, 15 bpm): 56% | median APD90 duration in presence of drug ([19]; 10 μM, 15 bpm): 827 ms | increase of median APD90 ([19]; 10 μM, 60 bpm): 34% | median APD90 duration in presence of drug ([19]; 10 μM, 60 bpm): 481 ms | increase of median APD90 ([19]; 10 μM, 180 bpm): 12% | median APD90 duration in presence of drug ([19]; 10 μM, 180 bpm): 246 ms | abnormal AP exhibiting EADs ([19]; 30 μM, 15 bpm, fibers that could follow pacing): one of the four fibers | decrease of median resting membrane potential ([19]; 30 μM, 180 bpm (3 Hz)): 11% | autogenic activity escaping electrical pacing ([19]; 30 μM, all rates): two out of six fibers

CC(C)COCC(CN(Cc1ccccc1)c1ccccc1)N1CCCC1 (stereo not drawn) [bepridil]
IC50 [13]: 2.5 µM | IC50 [21]: 7.2 µM | IC50 [22]: 11 µM
